Experimental data from ChEMBL document CHEMBL1145052, “Design and synthesis of novel pyridoxine 5'-phosphonates as potential antiischemic agents” (J Med Chem, 2003).

Assays:
[1] = test system: Rattus norvegicus; experiment: Ability of compound to reduce the infarct size in rat administered via bolus at 0.02 mmol/kg; assay type: functional
In short: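 Male Wistar rats, carotid artery and jugular vein cannulated, LAD snare placed, 30 min stabilization. Bolus injection 0.02 mmol/kg given 5 min before LAD occlusion; saline infusion controls. 25 min ischemia, 2 h reperfusion. Area at risk delineated with Evans blue (2% w/v). AR pieces stained with NBT (0.5 mg/mL) for 40 min at 37 °C. Infarct size expressed as % of AR.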

[2] = organism: Rattus norvegicus; experiment: Glucose oxidation was measured using [C14] Glucose in perfusing rat heart; assay type: functional
In short: (§1)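 Isolated, spontaneously beating rat hearts under aerobic perfusion for 60 min. Test agents perfused at 1 mM, DCA positive control at 3 mM, untreated controls; n = 6 hearts per group. [3H]-palmitate and [14C]-glucose perfused together to measure fatty acid and glucose oxidation simultaneously.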

[3] = organism: Rattus norvegicus; experiment: Fatty acid oxidation was measured using [3H]- palmitate in perfusing rat heart; assay type: functional; in short: as §1
[4] = organism: Rattus norvegicus; experiment: Inhibitory activity against ATP receptor in isolated perfused rat heart

| Activity [4] [µM] | Compound | Reduction [1] [%] | Activity [2] | Activity [3] |
| --- | --- | --- | --- | --- |
|  | Cc1ncc2c(c1O)COC2(O)C(F)(F)P(=O)(O)O (centres undefined) | 46 | 2339 | 414 |
| 10 | Cc1ncc(COP(=O)(O)O)c(C=O)c1O [PYRIDOXAL PHOSPHATE ANHYDROUS] | 33 | 2253 | 398 |
|  | Cc1ncc(C(O)P(=O)(O)O)c(O)c1O (centres undefined) | 19 |  |  |
|  | Cc1ncc(CP(=O)(O)O)c(O)c1O | 20 |  |  |
